Data from the RNAGym collection of RNA variant scans (doi:10.1126/science.aae0568).
Fewer inactive variants are shown than the library holds.

B1: tRNA (parent)
chain: GUUCCGUUGGCGUAAUGGUAACGCGUCUCCCUCCUAAGGAGAAGACUGCGGGUUCGAGUCCCGUACGGAACG

Variants of: B1
Experiment: yeast fitness relative to wild type (ratio to wild type); higher = fitter; tRNA-Arg(CCU), competitive growth, 37 C, YPD
Summary of the method: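 Changes in genotype frequencies gave Darwinian fitness relative to wild type. Frequencies were read by 100-nucleotide paired-end sequencing of gene amplicons before and after pooled Saccharomyces cerevisiae strains, carrying tRNA-Arg(CCU) gene variants at the native locus, were competed in YPD at 37°C for 24 hours in six replicates. A genotype was kept only with ≥ 100 starting reads, and estimates < 0.5 were set to 0.5.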

Row | Variant | yeast fitness
1 | U3C G9A A42U A70U | ≤ 0.5
2 | U3C G9C C11U C29G C30A U64G A69C | ≤ 0.5
3 | U3C C24G A43C G48A G58A G68C | ≤ 0.5
4 | U3C C61U | 0.847
5 | U3C C61G | 0.604
6 | U3C C27G G48C | 0.522
7 | U3C A21G C49U | 1.02
8 | U3C A14U A65C | ≤ 0.5
9 | U3C C46A G58C | 1.04
10 | U3C C5G A15G | ≤ 0.5
11 | U3C A36U | 0.656
12 | U3C C4A A36U A43U | ≤ 0.5
13 | U3C C5G | 0.761
14 | U3C C11G A37G | 0.563
15 | U3C C31U A69U | 0.782
16 | U3C C27U G58C A69C | 0.793
17 | U3C C4U C24U C62U A69U | 0.638
18 | U3C A20G U59A | 0.684
19 | U3C C31U U59G | 0.579
20 | U3C A21G C27A A36U A40G | ≤ 0.5
21 | U3C C46U | 0.892

Row | Variant | yeast fitness
22 | U3C C30U G38A G44C U54A | ≤ 0.5
23 | U3C C4U C24G C49U C60U C61A | ≤ 0.5
24 | U3C C31U U47C | 0.864
25 | U3C C30A A69U | 0.745
26 | U3C A20C G23C G56C A65C G68A | ≤ 0.5
27 | U3C G6C A14U G25A G38A U47A C60G A70G | 0.51
28 | U3C A15C G51C C61A | ≤ 0.5
29 | U3C G9A C11U | 0.808
30 | U3C A21G U32C A43U | 0.722
31 | U3C A69C | 0.967
32 | U3C C11A | 0.65
33 | U3C C11G | 0.608
34 | U3C G10A A40C C55G | ≤ 0.5
35 | U3C C22G A70U | 0.8
36 | U3C A70G | 0.944
37 | U3C A70C | 0.993
38 | U3C C27G G39A C46U G67A | ≤ 0.5
39 | U3C C33G C60A C66G | ≤ 0.5
40 | U3C C5U A21G C34G | ≤ 0.5
41 | U3C A40U G63A A65G | 0.549
42 | U3C C31U G67C | 0.797

Row | Variant | yeast fitness
43 | U3C A15U C34U A43G G68A A69U | ≤ 0.5
44 | U3C G6A A14G G18C C30U C31U G48A C55G | ≤ 0.5
45 | U3C C11U A40U G58A | 0.627
46 | U3C C29G C46U C49U U59G A65U G68A | ≤ 0.5
47 | U3C C34U U53C | ≤ 0.5
48 | U3C A37C C49U | 0.681
49 | U3C C22A A70C | 0.607
50 | U3C C4A A45G | 0.531
51 | U3C C27G C33A G51A | ≤ 0.5
52 | U3C G9C C11U C30G A43C C55U | ≤ 0.5
53 | U3C C30U C46A U54A A57G | ≤ 0.5
54 | U3C C27G C33G G51C C60U C61U | ≤ 0.5
55 | U3C C22G C31U U53C | ≤ 0.5
56 | U3C C29G | 0.679
57 | U3C C29U | 0.844
58 | U3C G10A | 0.718
59 | U3C C46A G56A | 0.699
60 | U3C C30A G51A | 0.602
61 | U3C G9C A70U | ≤ 0.5
62 | U3C A40C A45C | 0.502
63 | U3C C30A C61U | 0.678

Row | Variant | yeast fitness
64 | U3C A37U G52A | ≤ 0.5
65 | U3C C31G G51C | 0.55
66 | U3C C31U A42G | 0.798
67 | U3C C4G G12C G44C A57U | ≤ 0.5
68 | U3C C5G C24A | ≤ 0.5
69 | U3C C34A | 0.665
70 | U3C C34U | 0.789
71 | U3C G9A G50A | 0.838
72 | U3C A21G A43U A65C G68C | ≤ 0.5
73 | U3C C30G A43C C60G C66G A69G | ≤ 0.5
74 | U3C A15C C34G U47A C55U G68U | ≤ 0.5
75 | U3C C5A C11G A20U G25C G56A G58A G67C | ≤ 0.5
76 | U3C A40G C62U A65U | ≤ 0.5
77 | U3C G9C | 0.712
78 | U3C G9A | 1.04
79 | U3C A57G A69U | 0.599
80 | U3C C31G U32C G38C C46G G48C G68C | ≤ 0.5
81 | U3C C22A A45C C62G A65U | 0.64
82 | U3C C33G C55U | ≤ 0.5
83 | U3C C22G C29A A42C | ≤ 0.5
